Measurements published in ChEMBL document CHEMBL2412970, “Synthesis and anticancer activity of 2,4-disubstituted furo[3,2-b]indole derivatives” (Eur J Med Chem, 2013).
Calls of active or inactive are those of the source. No cut-off for these calls is given here.

What was measured:
UACC-257 = assay: Cytotoxicity against human UACC257 cells after 48 hrs by sulforhodamine B assay; format: functional; conditions: UACC-257, 48 h
A498 [1] = assay: Induction of cell cycle arrest at G2/M phase in human A498 cells assessed as increase in CDK1 expression at 0.5 uM after 6 hrs by Western blotting analysis; format: functional, cell-based
Summary of the method: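 A498 cells exposed to 0.5 µM for 6, 12, 24, 36 or 48 h, then lysed on ice 30 min and spun 12 000g 20 min. Protein measured by Bradford; 20 µg per lane run on 10% SDS-PAGE, transferred to nitrocellulose, probed for cyclin B1 and CDK1, β-actin as loading control; n = 3 independent experiments.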

SN12C = assay: Cytotoxicity against human SN12C cells after 48 hrs by sulforhodamine B assay; format: functional
A498 [2] = assay: Cytotoxicity against human A498 cells after 48 hrs by sulforhodamine B assay; format: functional; conditions: A498, 48 h
RXF 393 = assay: Cytotoxicity against human RXF393 cells after 48 hrs by sulforhodamine B assay; format: functional; conditions: RXF 393, 48 h
A498 [3] = assay: Induction of apoptosis in human A498 cells assessed as early apoptotic cells at 0.5 uM after 48 hrs by AnnexinV/FITC-propidium iodide staining-based flow cytometry (reference value: 3.9%); format: functional
U-251 = assay: Cytotoxicity against human U251 cells after 48 hrs by sulforhodamine B assay; format: functional; conditions: U-251, 48 h
A498 [4] = assay: Cell cycle arrest in human A498 cells assessed as accumulation at G0/G1 phase at 0.5 uM after 24 hrs by propidium iodide staining-based flow cytometry (reference value: 78.70 +/- 0.02%); format: functional
Mus musculus = assay: Toxicity in BALB/cAnN.Cg-Foxn1nu/CrlNarl nude mouse assessed as change in body weight at 30 to 60 mg/kg/day, ip qd administered 5 times a week for 28 days measured every 7 days; format: organism-based; parameters: route intraperitoneal; conditions: in vivo
Summary of the method: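 Male nude mice, 18–20 g, 4–6 weeks old, carried subcutaneous A498 xenografts (2 × 10⁶ cells in 0.1 mL PBS). Once nodules reached 100 mm³, mice were randomized, eight per group. They received ip 30 or 60 mg/kg 5 times weekly for 4 weeks, with body weight and tumor size recorded every 7 days over 28 days.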

BT-549 = assay: Cytotoxicity against human BT549 cells after 48 hrs by sulforhodamine B assay; format: functional; conditions: BT-549, 48 h
A498 [5] = assay: Cell cycle arrest in human A498 cells assessed as accumulation at S phase at 0.5 uM after 48 hrs by propidium iodide staining-based flow cytometry (reference value: 15.92 +/- 0.03%); format: functional
HOP-62 = assay: Cytotoxicity against human HOP62 cells after 48 hrs by sulforhodamine B assay; format: functional; conditions: HOP-62, 48 h
SK-MEL-2 = assay: Cytotoxicity against human SK-MEL-2 cells after 48 hrs by sulforhodamine B assay; format: functional; conditions: SK-MEL-2, 48 h
A498 [6] = assay: Cell cycle arrest in human A498 cells assessed as accumulation at G2/M phase at 0.5 uM after 36 hrs by propidium iodide staining-based flow cytometry (reference value: 5.39 +/- 0.01%); format: functional
SK-OV-3 = assay: Cytotoxicity against human SKOV3 cells after 48 hrs by sulforhodamine B assay; format: functional; conditions: SK-OV-3, 48 h
A498 [7] = assay: Cell cycle arrest in human A498 cells assessed as accumulation at G0/G1 phase at 0.5 uM after 36 hrs by propidium iodide staining-based flow cytometry (reference value: 78.70 +/- 0.02%); format: functional
OVCAR-3 = assay: Cytotoxicity against human OVCAR3 cells after 48 hrs by sulforhodamine B assay; format: functional; conditions: OVCAR-3, 48 h
MDA-MB-435 = assay: Cytotoxicity against human MDA-MB-435 cells after 48 hrs by sulforhodamine B assay; format: functional; conditions: MDA-MB-435, 48 h
HCC 2998 = assay: Cytotoxicity against human HCC2998 cells after 48 hrs by sulforhodamine B assay; format: functional; conditions: HCC 2998, 48 h
A498 [8] = assay: Ratio of YC-1 IC50 to compound IC50 for human A498 cells after 48 hrs by MTT assay; format: functional
LOX IMVI = assay: Cytotoxicity against human LOXIMVI cells after 48 hrs by sulforhodamine B assay; format: functional
COLO 205 [9] = assay: Cytotoxicity against human COLO205 cells after 48 hrs by MTT assay; format: functional, cell-based; conditions: COLO 205, 48 h
Summary of the method: (§1)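 Cells were treated with a range of concentrations for 48 h. Viability was read by MTT: formazan was dissolved in DMSO and absorbance read at 570 nm. Untreated or 0.1% DMSO cells served as control. Data are mean from three independent experiments. HL-60, H460 and COLO 205 were kept in RPMI-1640 with 10% FBS and penicillin/streptomycin.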

SR = assay: Cytotoxicity against human SR cells after 48 hrs by sulforhodamine B assay; format: functional
A498 [10] = assay: Cell cycle arrest in human A498 cells assessed as accumulation at G2/M phase at 0.5 uM after 48 hrs by propidium iodide staining-based flow cytometry (reference value: 5.39 +/- 0.01%); format: functional
COLO 205 [11] = assay: Cytotoxicity against human COLO205 cells after 48 hrs by sulforhodamine B assay; format: functional; conditions: COLO 205, 48 h
MDA-MB-468 = assay: Cytotoxicity against human MDA-MB-468 cells after 48 hrs by sulforhodamine B assay; format: functional; conditions: MDA-MB-468, 48 h
OVCAR-4 = assay: Cytotoxicity against human OVCAR4 cells after 48 hrs by sulforhodamine B assay; format: functional; conditions: OVCAR-4, 48 h
NCI-H226 = assay: Cytotoxicity against human NCI-H226 cells after 48 hrs by sulforhodamine B assay; format: functional; conditions: NCI-H226, 48 h
[12] = Cytotoxicity against human H460 cells after 48 hrs by MTT assay; format: functional, cell-based; conditions: NCI-H460, 48 h; summary of the method: as §1
PC-3 = assay: Cytotoxicity against human PC3 cells after 48 hrs by sulforhodamine B assay; format: functional; conditions: PC-3, 48 h
[13] = read-out: pLC50 (the source's name) (converted)

## OCc1ccc(Cn2c3ccccc3c3oc(CO)cc32)o1
UACC-257
  GI50: 1.45 µM
UACC-257; [13]
  CC50: > 100 µM
UACC-257; read-out: pTGI (converted)
  TGI: 4.37 µM
A498 [1]
  Activity: Active
SN12C
  GI50: > 100 µM
SN12C; [13]
  CC50: > 100 µM
SN12C; read-out: pTGI
  TGI: > 100 µM
A498 [2]
  GI50: 0.141 µM
A498 [2]; read-out: pLC50 (converted)
  CC50: 0.661 µM
A498 [2]; read-out: pTGI (converted)
  TGI: 0.302 µM
RXF 393
  GI50: 75.9 µM
RXF 393; [13]
  CC50: > 100 µM
RXF 393; read-out: pTGI
  TGI: > 100 µM
A498 [3]
  Activity: 41%
U-251
  GI50: 30.9 µM
U-251; [13]
  CC50: > 100 µM
U-251; read-out: pTGI
  TGI: > 100 µM
A498 [4]
  Activity: 72.65%
Mus musculus
  Activity: Non-toxic
BT-549
  GI50: 3.89 µM
BT-549; [13]
  CC50: > 100 µM
BT-549; read-out: pTGI (converted)
  TGI: 61.7 µM
A498 [5]
  Activity: 10.64%
HOP-62
  GI50: > 100 µM
HOP-62; [13]
  CC50: > 100 µM
HOP-62; read-out: pTGI
  TGI: > 100 µM
SK-MEL-2
  GI50: > 100 µM
SK-MEL-2; [13]
  CC50: > 100 µM
SK-MEL-2; read-out: pTGI
  TGI: > 100 µM
A498 [6]
  Activity: 15.98%
SK-OV-3
  GI50: > 100 µM
SK-OV-3; [13]
  CC50: > 100 µM
SK-OV-3; read-out: pTGI
  TGI: > 100 µM
A498 [7]
  Activity: 69.69%
OVCAR-3
  GI50: 8.91 µM
OVCAR-3; [13]
  CC50: > 100 µM
OVCAR-3; read-out: pTGI
  TGI: > 100 µM
MDA-MB-435
  GI50: > 100 µM
MDA-MB-435; [13]
  CC50: > 100 µM
MDA-MB-435; read-out: pTGI
  TGI: > 100 µM
HCC 2998
  GI50: > 100 µM
HCC 2998; [13]
  CC50: > 100 µM
HCC 2998; read-out: pTGI
  TGI: > 100 µM
A498 [8]
  Ratio IC50: 1.5
LOX IMVI
  GI50: 66.1 µM
LOX IMVI; [13]
  CC50: > 100 µM
LOX IMVI; read-out: pTGI
  TGI: > 100 µM
COLO 205 [9]
  IC50: 31.1 µM
SR
  GI50: 89.1 µM
SR; [13]
  CC50: > 100 µM
SR; read-out: pTGI
  TGI: > 100 µM
A498 [10]
  Activity: 18.09%
COLO 205 [11]
  GI50: 61.7 µM
COLO 205 [11]; [13]
  CC50: > 100 µM
COLO 205 [11]; read-out: pTGI
  TGI: > 100 µM
MDA-MB-468
  GI50: 0.17 µM
MDA-MB-468; read-out: pTGI (converted)
  TGI: 0.562 µM
OVCAR-4
  GI50: 4.27 µM
OVCAR-4; [13]
  CC50: > 100 µM
OVCAR-4; read-out: pTGI
  TGI: > 100 µM
NCI-H226
  GI50: 0.224 µM
NCI-H226; read-out: pTGI (converted)
  TGI: 0.55 µM
[12]
  IC50: 74.1 µM
PC-3
  GI50: 55 µM
PC-3; [13]
  CC50: > 100 µM
PC-3; read-out: pTGI
  TGI: > 100 µM
